Seven molecules from ChEMBL document CHEMBL3421560, “Search for factors affecting antibacterial activity and toxicity of 1,2,4-triazole-ciprofloxacin hybrids” (Eur J Med Chem, 2015) can be followed below.

A word on the IC50: it is the concentration that gives 50% inhibition. A higher IC50 goes with weaker potency in that assay. Broadly, the MIC is the least concentration at which growth counts as inhibited. Low values mean greater potency, high ones weaker potency. A word on the EC50: it is the concentration giving half of the maximal effect.

One assay concerns the target DNA gyrase (Escherichia coli, UniProt P0AES4+P0AES6). Put plainly: Inhibition of Escherichia coli DNA gyrase after 1 hr by agarose gel electrophoresis. The assay is classed as protein-complex assay.
Assay [1] in a line: Inhibition of Escherichia coli DNA topoisomerase 4 using kDNA as substrate after 1 hr by agarose gel electrophoresis. Summed up:
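E. coli topoisomerase IV decatenation kit: kDNA (0.5 µg) with 1 U enzyme in supplied buffer plus varying compound levels, 37 °C for 1 h. Stopped as for the gyrase assay, then 1% agarose in TAE, 1.5 h at 80 V, ethidium bromide. IC50 = concentration blocking 50% conversion to decatenated minicircles, by gel densitometry.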

The subject of assay [2] is Staphylococcus aureus. Put plainly: Antimicrobial activity against methicillin-susceptible Staphylococcus aureus ATCC 25923 after 18 hrs by broth microdilution method. The assay is classed as functional. The note with it: ATCC 25923, 18 h. (Dilution methods test growth across graded concentrations, often in twofold steps.)
The subject of assay [3] is Staphylococcus aureus. Put plainly: Antimicrobial activity against methicillin-susceptible Staphylococcus aureus ATCC 6538 after 18 hrs by broth microdilution method. The assay is classed as functional. The note with it: ATCC 6538, 18 h.
Assay [4] deals with Staphylococcus aureus. Put plainly: Antimicrobial activity against Staphylococcus aureus Microbank 14001 after 18 hrs by broth microdilution method. The assay is classed as functional. The note with it: Microbank 14001, 18 h.
Assay [5] concerns Staphylococcus epidermidis. Put plainly: Antimicrobial activity against Staphylococcus epidermidis ATCC 12228 after 18 hrs by broth microdilution method. The assay is classed as functional. Conditions: ATCC 12228, 18 h.
The next assay relates to Bacillus subtilis. Put plainly: Antimicrobial activity against Bacillus subtilis […] after 18 hrs by broth microdilution method. The assay is classed as functional.
A further assay has as its system Bacillus cereus. Put plainly: Antimicrobial activity against Bacillus cereus ATCC 10876 after 18 hrs by broth microdilution method. The assay is classed as functional. The note with it: ATCC 10876, 18 h.
In the next assay the test system is Micrococcus luteus. Put plainly: Antimicrobial activity against Micrococcus luteus ATCC 10240 after 18 hrs by broth microdilution method. The assay is classed as functional. Conditions: ATCC 10240, 18 h.
In assay [6] the test system is Staphylococcus aureus. Put plainly: Ratio of vancomycin MIC to compound MIC for Staphylococcus aureus Microbank 14001. The assay is classed as functional.
For assay [7], the system named is Staphylococcus aureus. Put plainly: Ratio of MBC for methicillin-susceptible Staphylococcus aureus ATCC 25923 to MIC for methicillin-susceptible Staphylococcus aureus ATCC 25923. The assay is classed as functional. Summed up: (§1)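 MBC taken as lowest concentration giving >99.9% CFU reduction of the initial inoculum; value is MBC divided by MIC for the same strain.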

Assay [8] concerns Staphylococcus aureus. Put plainly: Ratio of MBC for methicillin-susceptible Staphylococcus aureus ATCC 6538 to MIC for methicillin-susceptible Staphylococcus aureus ATCC 6538. The assay is classed as functional. Summed up: as §1
Assay [9] concerns Staphylococcus aureus. Put plainly: Ratio of MBC for Staphylococcus aureus Microbank 14001 to MIC for Staphylococcus aureus Microbank 14001. The assay is classed as functional. An outline of the steps: as §1
Another assay concerns Escherichia coli. Put plainly: Antimicrobial activity against Escherichia coli ATCC 25922 after 18 hrs by broth microdilution method. The assay is classed as functional. The note with it: ATCC 25922, 18 h.
For the next assay, the system named is Klebsiella pneumoniae. Put plainly: Antimicrobial activity against Klebsiella pneumoniae ATCC 13883 after 18 hrs by broth microdilution method. The assay is classed as functional. Conditions: ATCC 13883, 18 h.
For the next assay, the system named is Proteus mirabilis. Put plainly: Antimicrobial activity against Proteus mirabilis ATCC 12453 after 18 hrs by broth microdilution method. The assay is classed as functional. The note with it: ATCC 12453, 18 h.
Assay [10] relates to Pseudomonas aeruginosa. Put plainly: Antimicrobial activity against Pseudomonas aeruginosa ATCC 9027 after 18 hrs by broth microdilution method. The assay is classed as functional. The note with it: ATCC 9027, 18 h.
The subject of assay [11] is Pseudomonas aeruginosa. Put plainly: Ratio of ciprofloxacin MIC to compound MIC for Pseudomonas aeruginosa ATCC 9027. The assay is classed as functional.
A further assay deals with HEK293. Put plainly: Cytotoxicity against HEK293 cells after 72 hrs by MTT assay. The assay is classed as cell-based. Conditions: Homo sapiens, HEK293, 48 h; in the assay text read “48 hrs” for “72 hrs”. An outline of the steps: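 HEK-293 (ATCC CRL-1573) in MEM with 10% FBS plus penicillin/streptomycin, seeded 3 x 10^5 cells/well, 24 h at 37 °C, 5% CO2. Treated with compounds diluted from 50 mg/mL DMSO stock into medium with 2% FBS for 48 h. Viability by MTT formazan readout; EC50 relative to control cells, mean ± SD of three independent experiments.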
On the technique in general: Tetrazolium assays rely on reduction of a dye to a coloured formazan, in cell work by metabolically active cells.

Assay [12] deals with Staphylococcus aureus. Put plainly: Ratio of ciprofloxacin MIC to compound MIC for methicillin-susceptible Staphylococcus aureus ATCC 6538. The assay is classed as functional.

≈ marks a conversion by molar mass, not a printed value. Bounds are passed on as bounds.

In the case of `O=C(O)c1cn(C2CC2)c2cc(N3CCN(Cn4nc(-c5cccc(O)c5)n(-c5cc(Cl)cc(Cl)c5)c4=S)CC3)c(F)cc2c1=O`, the IC50 against DNA gyrase was 6.05 µM; in [1] it was 78.7 µM.
For `CCCc1nn(CN2CCN(c3cc4c(cc3F)c(=O)c(C(=O)O)cn4C3CC3)CC2)c(=S)n1-c1cccc(I)c1` the same measures were 6.28 µM and 155 µM.
Take `O=C(O)c1cn(C2CC2)c2cc(N3CCN(Cn4nc(-c5ccccc5O)n(Cc5ccc(F)cc5)c4=S)CC3)c(F)cc2c1=O`: the minimal inhibitory concentration (MIC) with Staphylococcus aureus [2] is 0.76 µM (≈ 0.49 µg/mL); against Staphylococcus aureus [3], 0.19 µM (≈ 0.122 µg/mL); in the assay with Staphylococcus aureus [4], 0.046 µM (≈ 0.0297 µg/mL); in [5] it was 0.046 µM (≈ 0.0297 µg/mL); in the assay on Bacillus subtilis, 0.011 µM (≈ 0.00709 µg/mL); against Bacillus cereus, 0.093 µM (≈ 0.06 µg/mL). Besides, the MIC amounted to 0.76 µM (≈ 0.49 µg/mL) in the assay with Micrococcus luteus; 0.011 µM (≈ 0.00709 µg/mL) with Escherichia coli; 0.093 µM (≈ 0.06 µg/mL) with Klebsiella pneumoniae; 0.023 µM (≈ 0.0148 µg/mL) in the assay with Proteus mirabilis; 0.046 µM (≈ 0.0297 µg/mL) in the assay on Pseudomonas aeruginosa [10]. Also, the Ratio is given as 15 in the assay with Staphylococcus aureus [6], “<=4” in the assay with Staphylococcus aureus [7], “<=4” in the assay on Staphylococcus aureus [8] and “<=4” in the assay with Staphylococcus aureus [9].
As for `COc1ccc(-n2c(-c3ccc(O)cc3)nn(CN3CCN(c4cc5c(cc4F)c(=O)c(C(=O)O)cn5C4CC4)CC3)c2=S)cc1`, the MIC against Staphylococcus aureus [2] is 0.76 µM (≈ 0.488 µg/mL); in the assay on Staphylococcus aureus [3], 0.19 µM (≈ 0.122 µg/mL); in the assay on Staphylococcus aureus [4], 0.093 µM (≈ 0.0598 µg/mL); in assay [5], 0.37 µM (≈ 0.238 µg/mL); in the assay with Bacillus subtilis, 0.023 µM (≈ 0.0148 µg/mL); against Bacillus cereus, 0.19 µM (≈ 0.122 µg/mL). Further, the MIC with Micrococcus luteus turned out to be 1.52 µM (≈ 0.977 µg/mL); with Escherichia coli, 0.012 µM (≈ 0.00771 µg/mL); against Klebsiella pneumoniae, 0.093 µM (≈ 0.0598 µg/mL); against Proteus mirabilis, 0.023 µM (≈ 0.0148 µg/mL); against Pseudomonas aeruginosa [10], 0.023 µM (≈ 0.0148 µg/mL). In addition, the Ratio result in the assay on Staphylococcus aureus [7] is on record as “<=4”; in the assay on Staphylococcus aureus [8] it was “<=4”; in the assay on Staphylococcus aureus [9] it was “<=4”; in the assay on Pseudomonas aeruginosa [11], 31. This molecule returned an EC50 in the assay with HEK293 of 105 µM.
`O=C(O)c1cn(C2CC2)c2cc(N3CCN(Cn4nc(-c5cccc(O)c5)n(-c5ccccc5)c4=S)CC3)c(F)cc2c1=O`: the MIC in the assay with Staphylococcus aureus [2] worked out at 0.8 µM (≈ 0.49 µg/mL); in the assay on Staphylococcus aureus [3] it was 0.39 µM (≈ 0.239 µg/mL); in the assay with Staphylococcus aureus [4], 0.39 µM (≈ 0.239 µg/mL); in assay [5], 0.19 µM (≈ 0.116 µg/mL); in the assay with Bacillus subtilis, 0.098 µM (≈ 0.06 µg/mL); against Bacillus cereus it was 0.19 µM (≈ 0.116 µg/mL). The MIC against Micrococcus luteus amounted to 1.6 µM (≈ 0.98 µg/mL); in the assay with Escherichia coli, 0.012 µM (≈ 0.00735 µg/mL); against Klebsiella pneumoniae, 0.049 µM (≈ 0.03 µg/mL); against Proteus mirabilis, 0.024 µM (≈ 0.0147 µg/mL); against Pseudomonas aeruginosa [10], 0.19 µM (≈ 0.116 µg/mL). For the same molecule, the Ratio result with Staphylococcus aureus [7], with Staphylococcus aureus [8] and in the assay on Staphylococcus aureus [9] was “<=4” throughout. In the assay on HEK293, this molecule yielded an EC50 of 140 µM.
Regarding `O=C(O)c1cn(C2CC2)c2cc(N3CCNCC3)c(F)cc2c1=O` [CIPROFLOXACIN], the MIC in the assay on Staphylococcus aureus [2] was 2.96 µM (≈ 0.981 µg/mL); against Staphylococcus aureus [3] it was 0.72 µM (≈ 0.239 µg/mL); in assay [5] it was 1.48 µM (≈ 0.49 µg/mL); with Bacillus subtilis it was 0.09 µM (≈ 0.0298 µg/mL); in the assay on Bacillus cereus it was 0.36 µM (≈ 0.119 µg/mL); in the assay on Micrococcus luteus, 5.88 µM (≈ 1.95 µg/mL). Besides, the MIC amounted to 0.024 µM (≈ 0.00795 µg/mL) against Escherichia coli, 0.36 µM (≈ 0.119 µg/mL) against Klebsiella pneumoniae, 0.045 µM (≈ 0.0149 µg/mL) in the assay with Proteus mirabilis and 0.72 µM (≈ 0.239 µg/mL) in the assay with Pseudomonas aeruginosa [10]. Also, the IC50 in assay [1] was 80 µM.
On to `O=C(O)c1cn(C2CC2)c2cc(N3CCN(Cn4nc(-c5cccc(O)c5)n(Cc5ccc(F)cc5)c4=S)CC3)c(F)cc2c1=O`, for which the MIC was determined as 0.37 µM (≈ 0.239 µg/mL) against Staphylococcus aureus [2]; 0.093 µM (≈ 0.06 µg/mL) with Staphylococcus aureus [3]; 0.37 µM (≈ 0.239 µg/mL) against Staphylococcus aureus [4]; 0.19 µM (≈ 0.122 µg/mL) in assay [5]; 0.023 µM (≈ 0.0148 µg/mL) against Bacillus subtilis; 0.093 µM (≈ 0.06 µg/mL) against Bacillus cereus. In addition, the MIC amounted to 0.76 µM (≈ 0.49 µg/mL) in the assay on Micrococcus luteus; 0.006 µM (≈ 0.00387 µg/mL) against Escherichia coli; 0.046 µM (≈ 0.0297 µg/mL) with Klebsiella pneumoniae; 0.006 µM (≈ 0.00387 µg/mL) with Proteus mirabilis; 0.093 µM (≈ 0.06 µg/mL) against Pseudomonas aeruginosa [10]. In addition, the Ratio in the assay on Staphylococcus aureus [12] is on record as 8; in the assay with Staphylococcus aureus [7], “<=4”; in the assay with Staphylococcus aureus [8], “<=4”; with Staphylococcus aureus [9], “<=4”. Further, in the assay with HEK293, the response was half-maximal at 69.5 µM (EC50).
